In ChEMBL document CHEMBL1125123, “Antimalarial activity of new water-soluble dihydroartemisinin derivatives. 3. Aromatic amine analogues” (J Med Chem, 1990):
≈ marks a conversion by molar mass, not a printed value.

Assays:
Plasmodium falciparum [1] = test: Antimalarial activity against Plasmodium falciparum W-2 Indochina in human malaria; format: functional, organism-based
Procedure, shortened: (§1)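 Compounds dissolved in DMSO and 70% ethanol, then diluted in RPMI 1640 with 10% human plasma and tested over 1.56–100 × 10⁻⁹ M. Parasites at 0.5% parasitemia and 1% hematocrit were exposed to compound for 24 h before ³H-hypoxanthine was added. Uptake was read by scintillation counting, and IC50 was derived by nonlinear regression of concentration-response data.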

Plasmodium falciparum [2] = test: Antimalarial activity against Plasmodium falciparum D6 Africa in human malaria; format: functional, organism-based; procedure, shortened: as §1

| Structure (SMILES) | IC50 (Plasmodium falciparum [1]) [ng/mL] | IC50 (Plasmodium falciparum [2]) [ng/mL] |
| --- | --- | --- |
| C[C@@H]1CC[C@H]2[C@](C)(Br)[C@@H](Nc3nccs3)O[C@@H]3O[C@@]4(C)CC[C@@H]1[C@]32OO4 | 0.21 (≈ 0.472 nM) | 0.91 (≈ 2.04 nM) |
| C[C@@H]1CC[C@H]2[C@](C)(Br)[C@@H](Nc3ccccn3)O[C@@H]3O[C@@]4(C)CC[C@@H]1[C@]32OO4 | 1.19 (≈ 2.71 nM) | 7.72 (≈ 17.6 nM) |
| C[C@@H]1CC[C@H]2[C@](C)(Br)[C@@H](Nc3ncccn3)O[C@@H]3O[C@@]4(C)CC[C@@H]1[C@]32OO4 | 5.56 (≈ 12.6 nM) | 26 (≈ 59 nM) |
| C[C@@H]1CC[C@H]2[C@@H](C)C(=O)O[C@@H]3O[C@@]4(C)CC[C@@H]1[C@]32OO4 [ARTEMISININ] | – | 0.56 (≈ 1.98 nM) |
| C[C@@H]1CC[C@H]2[C@](C)(Br)[C@@H](Nc3cccc(F)c3)O[C@@H]3O[C@@]4(C)CC[C@@H]1[C@]32OO4 | < 0.16 | 0.16 (≈ 0.351 nM) |
| C[C@@H]1CC[C@H]2[C@](C)(Br)[C@@H](Nc3ccccc3)O[C@@H]3O[C@@]4(C)CC[C@@H]1[C@]32OO4 | 0.63 (≈ 1.44 nM) | 3.42 (≈ 7.8 nM) |
